The text below walks through data of ChEMBL document CHEMBL4038305, “Benzoxaborole Antimalarial Agents. Part 5. Lead Optimization of Novel Amide Pyrazinyloxy Benzoxaboroles and Identification of a Preclinical Candidate” (J Med Chem, 2017).

System in the first series: not listed separately
Kind of series: Cmax in CD1 mouse plasma at 5 mg/kg, po via gavage by HPLC/MS analysis. It is filed as ADME, organism-based.
Details: not given
The arrangement: dose 5 mg/kg, route oral. Put shortly: (§1)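 Female CD-1 mice, male SD rats and beagle dogs received 5 mg/kg either iv or by oral gavage. Vehicle was PEG 300/propylene glycol/water (55/25/20, pH 6). Blood was sampled and drug measured by HPLC-MS/MS.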
The term Cmax denotes the maximum level reached in the sampled fluid or tissue. For the molecule `Cc1c(Oc2cnc(C(=O)N3CC(C)(O)C3)cn2)ccc2c1B(O)OC2`, the highest level (Cmax) was 3900 ng/mL.

System in the next series: not listed separately
In words: Oral bioavailability in CD1 mouse at 5 mg/kg by HPLC/MS analysis. It is filed as ADME, organism-based. The settings on record: in vivo. The gist of the method: (§2)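 Female CD-1 mice, male SD rats or beagle dogs given 5 mg/kg by iv injection or oral gavage. Formulation was PEG300/propylene glycol/water 55/25/20, pH 6. Blood samples analysed by HPLC–MS/MS; parameters include AUC0-inf extrapolated to infinity and terminal half-life.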
As to `Cc1c(Oc2cnc(C(=O)N3CC(C)(O)C3)cn2)ccc2c1B(O)OC2`, the bioavailability amounted to 101%.

System in a further series: not listed separately
In words: Clearance in CD1 mouse at 5 mg/kg, iv by HPLC/MS analysis. It is filed as ADME, organism-based. The following applies: in vivo. The gist of the method:
as §1
By clearance is commonly meant the rate of elimination divided by the concentration. Consider `Cc1c(Oc2cnc(C(=O)N3CC(C)(O)C3)cn2)ccc2c1B(O)OC2`, for which the clearance is 4.07 mL/min/kg.

System in another series: not listed separately
In words: AUC (0 to infinity) in CD1 mouse at 5 mg/kg, iv by HPLC/MS analysis. Also noted: dose 5 mg/kg, time infinity, route intravenous. The settings on record: in vivo. It is filed as ADME, organism-based.
Usually AUC(0-inf) stands for total exposure, with the tail of the curve extrapolated. For the molecule `Cc1c(Oc2cnc(C(=O)N3CC(C)(O)C3)cn2)ccc2c1B(O)OC2`, the AUC(0-inf) was found to be 20500 ng·h/mL.

System in another series: not listed separately
In words: Terminal half life in CD1 mouse at 5 mg/kg, iv by HPLC/MS analysis. It is filed as ADME, organism-based. The following applies: in vivo, read-out: beta t1/2 (converted). Put shortly: as §2
Regarding `Cc1c(Oc2cnc(C(=O)N3CC(C)(O)C3)cn2)ccc2c1B(O)OC2`, the half-life is 7.1 h.

Another series has as its system Plasmodium berghei. Kind of series: Antimalarial activity against Plasmodium berghei infected in Swiss Webster mouse assessed as mouse survival rate at 1.1 mg/kg administered once daily via oral gavage for 4 consecutive days beginning 1 hr after infection measured on day 4 post infection relative to control.
Details: not given
It is filed as functional. Put shortly: (§3)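 Mice given an intraperitoneal injection of P. berghei-infected erythrocytes taken from a previously infected animal. Oral dosing once daily for 4 consecutive days, starting 1 h after infection. Vehicle: polyethylene glycol 300/propylene glycol/water (weight ratio 55/25/20). Percent survival recorded daily from day 4 to day 20. Chloroquine 30 mg/kg and vehicle-only groups served as controls.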
In the case of `Cc1c(Oc2cnc(C(=O)N3CC(O)(C(F)(F)F)C3)cn2)ccc2c1B(O)OC2`, the survival at 1.1 mg/kg amounted to 100%.

For the next series, the system named is Plasmodium berghei. Kind of series: Antimalarial activity against Plasmodium berghei infected in Swiss Webster mouse assessed as mouse survival rate at 1.1 mg/kg administered once daily via oral gavage for 4 consecutive days beginning 1 hr after infection measured on day 5 post infection relative to control. It is filed as functional.
Details: not given
The gist of the method:
as §3
In the case of `Cc1c(Oc2cnc(C(=O)N3CC(O)(C(F)(F)F)C3)cn2)ccc2c1B(O)OC2`, the survival at 1.1 mg/kg was found to be 100%.

Another series relates to Plasmodium berghei. In words: Antimalarial activity against Plasmodium berghei infected in Swiss Webster mouse assessed as mouse survival rate at 1.1 mg/kg administered once daily via oral gavage for 4 consecutive days beginning 1 hr after infection measured on day 6 post infection relative to control. It is filed as functional.
Details: not given
The gist of the method: as §3
Regarding `Cc1c(Oc2cnc(C(=O)N3CC(O)(C(F)(F)F)C3)cn2)ccc2c1B(O)OC2`, the survival at 1.1 mg/kg was 100%.

Another series concerns Plasmodium berghei. In words: Antimalarial activity against Plasmodium berghei infected in Swiss Webster mouse assessed as mouse survival rate at 1.1 mg/kg administered once daily via oral gavage for 4 consecutive days beginning 1 hr after infection measured on day 7 post infection relative to control. It is filed as functional.
Details: not given
The gist of the method:
as §3
Consider `Cc1c(Oc2cnc(C(=O)N3CC(O)(C(F)(F)F)C3)cn2)ccc2c1B(O)OC2`, for which the survival at 1.1 mg/kg amounted to 0%.

The next series relates to Plasmodium berghei. Kind of series: Antimalarial activity against Plasmodium berghei infected in Swiss Webster mouse assessed as mouse survival rate at 100 mg/kg administered once daily via oral gavage for 4 consecutive days beginning 1 hr after infection measured on day 15 post infection relative to control. It is filed as functional.
Details: not given
The gist of the method: as §3
Regarding `Cc1c(Oc2cnc(C(=O)N3CC(O)(C(F)(F)F)C3)cn2)ccc2c1B(O)OC2`, the survival at 100 mg/kg turned out to be 100%.

`Cc1c(Oc2cnc(C(=O)N3CC(C)(O)C3)cn2)ccc2c1B(O)OC2`: the survival at 100 mg/kg is 60%.

A further series deals with Plasmodium berghei. Kind of series: Antimalarial activity against Plasmodium berghei infected in Swiss Webster mouse assessed as mouse survival rate at 100 mg/kg administered once daily via oral gavage for 4 consecutive days beginning 1 hr after infection measured on day 17 post infection relative to control. It is filed as functional.
Details: not given
The gist of the method: as §3
For `Cc1c(Oc2cnc(C(=O)N3CC(C)(O)C3)cn2)ccc2c1B(O)OC2`, the survival at 100 mg/kg came to 0%.

The next series has as its system Plasmodium berghei. In words: Antimalarial activity against Plasmodium berghei infected in Swiss Webster mouse assessed as mouse survival rate at 100 mg/kg administered once daily via oral gavage for 4 consecutive days beginning 1 hr after infection measured from day 16 to day 19 post infection relative to control. It is filed as functional.
Details: not given
The gist of the method:
as §3
As for `Cc1c(Oc2cnc(C(=O)N3CC(O)(C(F)(F)F)C3)cn2)ccc2c1B(O)OC2`, the survival at 100 mg/kg was determined as 100%.

Another series concerns Plasmodium berghei. Kind of series: Antimalarial activity against Plasmodium berghei infected in Swiss Webster mouse assessed as mouse survival rate at 100 mg/kg administered once daily via oral gavage for 4 consecutive days beginning 1 hr after infection measured on day 20 post infection relative to control. It is filed as functional.
Details: not given
The gist of the method:
as §3
With `Cc1c(Oc2cnc(C(=O)N3CC(O)(C(F)(F)F)C3)cn2)ccc2c1B(O)OC2`, the survival at 100 mg/kg was 100%.

The test system of a further series is Plasmodium falciparum. In words: Antimalarial activity against Plasmodium falciparum 3D7 0087/N9 infected in NOD/SCID IL2R gamma null mouse assessed as compound concentration in whole blood require to reduce parasitemia in peripheral blood administered once daily via oral gavage for 4 consecutive days measured on day 7 post infection.
Details: not given
It is filed as functional.
In the case of `Cc1c(Oc2cnc(C(=O)N3CC(C)(O)C3)cn2)ccc2c1B(O)OC2`, the AUCED90 amounted to 1.4 µg.hr/ml/day.
